Laboratory results taken from ChEMBL document CHEMBL2375313, “Synthesis, in vitro antitumor evaluation and DNA-binding study of novel tetrahydroquinolines and some derived tricyclic and tetracyclic ring systems” (Eur J Med Chem, 2013).

Experiments:
Assay type in all cases: functional
HOP-92 = test: Cytotoxicity against human HOP92 cells assessed as growth inhibition at 10 uM after 48 hrs by sulphorhodamine B assay; conditions: HOP-92, 48 h, read-out: GI
Outline: (§1)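 NCI-60 one-dose screen per the NCI Drug Evaluation Branch protocol. Cells given a single 10 µM concentration with 48 h continuous exposure. Growth estimated by sulphorhodamine B protein assay. Result expressed as percentage growth inhibition relative to untreated growth.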

NCI-H23 = test: Cytotoxicity against human NCI-H23 cells assessed as growth inhibition at 10 uM after 48 hrs by sulphorhodamine B assay; conditions: NCI-H23, 48 h, read-out: GI; outline: as §1
[1] = Cytotoxicity against human EKVX cells assessed as growth inhibition at 10 uM after 48 hrs by sulphorhodamine B assay; conditions: read-out: GI; outline: as §1
A549 = test: Cytotoxicity against human A549 cells assessed as growth inhibition at 10 uM after 48 hrs by sulphorhodamine B assay; conditions: A549, 48 h, read-out: GI; outline: as §1
NCI/ADR-RES = test: Cytotoxicity against human NCI/ADR-RES cells assessed as growth inhibition at 10 uM after 48 hrs by sulphorhodamine B assay; conditions: read-out: GI; outline: as §1
SNB-75 = test: Cytotoxicity against human SNB75 cells assessed as growth inhibition at 10 uM after 48 hrs by sulphorhodamine B assay; conditions: SNB-75, 48 h, read-out: GI; outline: as §1
U-251 = test: Cytotoxicity against human U251 cells assessed as growth inhibition at 10 uM after 48 hrs by sulphorhodamine B assay; conditions: U-251, 48 h, read-out: GI; outline: as §1
SNB-19 = test: Cytotoxicity against human SNB19 cells assessed as growth inhibition at 10 uM after 48 hrs by sulphorhodamine B assay; conditions: SNB-19, 48 h, read-out: GI; outline: as §1
SF-295 = test: Cytotoxicity against human SF295 cells assessed as growth inhibition at 10 uM after 48 hrs by sulphorhodamine B assay; conditions: SF-295, 48 h, read-out: GI; outline: as §1
DU-145 = test: Cytotoxicity against human DU145 cells assessed as growth inhibition at 10 uM after 48 hrs by sulphorhodamine B assay; conditions: DU-145, 48 h, read-out: GI; outline: as §1
SF-268 = test: Cytotoxicity against human SF268 cells assessed as growth inhibition at 10 uM after 48 hrs by sulphorhodamine B assay; conditions: SF-268, 48 h, read-out: GI; outline: as §1
PC-3 = test: Cytotoxicity against human PC3 cells assessed as growth inhibition at 10 uM after 48 hrs by sulphorhodamine B assay; conditions: PC-3, 48 h, read-out: GI; outline: as §1
UACC-62 = test: Cytotoxicity against human UACC62 cells assessed as growth inhibition at 10 uM after 48 hrs by sulphorhodamine B assay; conditions: UACC-62, 48 h, read-out: GI; outline: as §1
SK-MEL-2 = test: Cytotoxicity against human SK-MEL-2 cells assessed as growth inhibition at 10 uM after 48 hrs by sulphorhodamine B assay; conditions: SK-MEL-2, 48 h, read-out: GI; outline: as §1
SK-MEL-5 = test: Cytotoxicity against human SK-MEL-5 cells assessed as growth inhibition at 10 uM after 48 hrs by sulphorhodamine B assay; conditions: SK-MEL-5, 48 h, read-out: GI; outline: as §1
M14 = test: Cytotoxicity against human M14 cells assessed as growth inhibition at 10 uM after 48 hrs by sulphorhodamine B assay; conditions: M14, 48 h, read-out: GI; outline: as §1
LOX IMVI = test: Cytotoxicity against human LOXIMVI cells assessed as growth inhibition at 10 uM after 48 hrs by sulphorhodamine B assay; conditions: read-out: GI; outline: as §1
UO-31 = test: Cytotoxicity against human UO31 cells assessed as growth inhibition at 10 uM after 48 hrs by sulphorhodamine B assay; conditions: UO-31, 48 h, read-out: GI; outline: as §1
CAKI-1 = test: Cytotoxicity against human Caki1 cells assessed as growth inhibition at 10 uM after 48 hrs by sulphorhodamine B assay; conditions: CAKI-1, 48 h, read-out: GI; outline: as §1
RXF 393 = test: Cytotoxicity against human RXF393 cells assessed as growth inhibition at 10 uM after 48 hrs by sulphorhodamine B assay; conditions: RXF 393, 48 h, read-out: GI; outline: as §1
ACHN = test: Cytotoxicity against human ACHN cells assessed as growth inhibition at 10 uM after 48 hrs by sulphorhodamine B assay; conditions: read-out: GI; outline: as §1
SR = test: Cytotoxicity against human SR cells assessed as growth inhibition at 10 uM after 48 hrs by sulphorhodamine B assay; conditions: read-out: GI; outline: as §1
A498 = test: Cytotoxicity against human A498 cells assessed as growth inhibition at 10 uM after 48 hrs by sulphorhodamine B assay; conditions: A498, 48 h, read-out: GI; outline: as §1
RPMI-8226 = test: Cytotoxicity against human RPMI8226 cells assessed as growth inhibition at 10 uM after 48 hrs by sulphorhodamine B assay; conditions: RPMI-8226, 48 h, read-out: GI; outline: as §1
MOLT-4 = test: Cytotoxicity against human MOLT4 cells assessed as growth inhibition at 10 uM after 48 hrs by sulphorhodamine B assay; conditions: MOLT-4, 48 h, read-out: GI; outline: as §1
K562 = test: Cytotoxicity against human K562 cells assessed as growth inhibition at 10 uM after 48 hrs by sulphorhodamine B assay; conditions: K562, 48 h, read-out: GI; outline: as §1
HL-60(TB) = test: Cytotoxicity against human HL-60(TB) cells assessed as growth inhibition at 10 uM after 48 hrs by sulphorhodamine B assay; conditions: HL-60, 48 h, read-out: GI
Outline: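 NCI-60 one-dose primary screen run to the Drug Evaluation Branch protocol. Cells are exposed to a single 10 µM concentration for 48 h continuously, and growth is read by SRB protein assay. Data are reported as percent growth of treated cells, expressed as % growth inhibition.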

SK-OV-3 = test: Cytotoxicity against human SKOV3 cells assessed as growth inhibition at 10 uM after 48 hrs by sulphorhodamine B assay; conditions: SK-OV-3, 48 h, read-out: GI; outline: as §1
CCRF-CEM = test: Cytotoxicity against human CCRF-CEM cells assessed as growth inhibition at 10 uM after 48 hrs by sulphorhodamine B assay; conditions: read-out: GI; outline: as §1
OVCAR-5 = test: Cytotoxicity against human OVCAR5 cells assessed as growth inhibition at 10 uM after 48 hrs by sulphorhodamine B assay; conditions: OVCAR-5, 48 h, read-out: GI; outline: as §1
OVCAR-4 = test: Cytotoxicity against human OVCAR4 cells assessed as growth inhibition at 10 uM after 48 hrs by sulphorhodamine B assay; conditions: OVCAR-4, 48 h, read-out: GI; outline: as §1
IGROV-1 = test: Cytotoxicity against human IGROV1 cells assessed as growth inhibition at 10 uM after 48 hrs by sulphorhodamine B assay; conditions: IGROV-1, 48 h, read-out: GI; outline: as §1
T47D = test: Cytotoxicity against human T47D cells assessed as growth inhibition at 10 uM after 48 hrs by sulphorhodamine B assay; conditions: read-out: GI; outline: as §1
Hs-578T = test: Cytotoxicity against human Hs578T cells assessed as growth inhibition at 10 uM after 48 hrs by sulphorhodamine B assay; conditions: read-out: GI; outline: as §1
NCI-H522 = test: Cytotoxicity against human NCI-H522 cells assessed as growth inhibition at 10 uM after 48 hrs by sulphorhodamine B assay; conditions: NCI-H522, 48 h, read-out: GI; outline: as §1
HT-29 = test: Cytotoxicity against human HT-29 cells assessed as growth inhibition at 10 uM after 48 hrs by sulphorhodamine B assay; conditions: HT-29, 48 h, read-out: GI; outline: as §1
MCF7 = test: Cytotoxicity against human MCF7 cells assessed as growth inhibition at 10 uM after 48 hrs by sulphorhodamine B assay; conditions: MCF7, 48 h, read-out: GI; outline: as §1
MDA-MB-435 = test: Cytotoxicity against human MDA-MB-435 cells assessed as growth inhibition at 10 uM after 48 hrs by sulphorhodamine B assay; conditions: MDA-MB-435, 48 h, read-out: GI; outline: as §1
HCT-15 = test: Cytotoxicity against human HCT15 cells assessed as growth inhibition at 10 uM after 48 hrs by sulphorhodamine B assay; conditions: HCT-15, 48 h, read-out: GI; outline: as §1
MDA-MB-468 = test: Cytotoxicity against human MDA-MB-468 cells assessed as growth inhibition at 10 uM after 48 hrs by sulphorhodamine B assay; conditions: MDA-MB-468, 48 h, read-out: GI; outline: as §1
HCT-116 = test: Cytotoxicity against human HCT116 cells assessed as growth inhibition at 10 uM after 48 hrs by sulphorhodamine B assay; conditions: HCT-116, 48 h, read-out: GI; outline: as §1

**Q.** For `CC1CCCc2c1nc1[nH]c(=O)nc(N)c1c2-c1ccc(Cl)cc1` (stereo unspecified), which inhibition of growth at 10 µM (HOP-92) is on record?
**A.** 27.7%

**Q.** What about the inhibition of growth at 10 µM (NCI-H23) of the same compound?
**A.** 10%

**Q.** What about the inhibition of growth at 10 µM [1] of the same compound?
**A.** < 10%

**Q.** And the inhibition of growth at 10 µM (A549)?
**A.** 11.5%

**Q.** And the inhibition of growth at 10 µM (NCI/ADR-RES)?
**A.** < 10%

**Q.** And the inhibition of growth at 10 µM (SNB-75)?
**A.** 11%

**Q.** And the inhibition of growth at 10 µM (U-251)?
**A.** 10.2%

**Q.** What about the inhibition of growth at 10 µM (SNB-19) of the same compound?
**A.** 16.6%

**Q.** And the inhibition of growth at 10 µM (SF-295)?
**A.** < 10%

**Q.** What about the inhibition of growth at 10 µM (DU-145) of the same compound?
**A.** 14%

**Q.** What about the inhibition of growth at 10 µM (SF-268) of the same compound?
**A.** < 10%

**Q.** What about the inhibition of growth at 10 µM (PC-3) of the same compound?
**A.** 12.7%

**Q.** And the inhibition of growth at 10 µM (UACC-62)?
**A.** 25.4%

**Q.** And the inhibition of growth at 10 µM (SK-MEL-2)?
**A.** < 10%

**Q.** And the inhibition of growth at 10 µM (SK-MEL-5)?
**A.** < 10%

**Q.** And the inhibition of growth at 10 µM (M14)?
**A.** < 10%

**Q.** And the inhibition of growth at 10 µM (LOX IMVI)?
**A.** < 10%

**Q.** What about the inhibition of growth at 10 µM (UO-31) of the same compound?
**A.** 10%

**Q.** What about the inhibition of growth at 10 µM (CAKI-1) of the same compound?
**A.** < 10%

**Q.** What about the inhibition of growth at 10 µM (RXF 393) of the same compound?
**A.** < 10%

**Q.** And the inhibition of growth at 10 µM (ACHN)?
**A.** < 10%

**Q.** What about the inhibition of growth at 10 µM (SR) of the same compound?
**A.** < 10%

**Q.** And the inhibition of growth at 10 µM (A498)?
**A.** < 10%

**Q.** And the inhibition of growth at 10 µM (RPMI-8226)?
**A.** 23%

**Q.** What about the inhibition of growth at 10 µM (MOLT-4) of the same compound?
**A.** < 10%

**Q.** And the inhibition of growth at 10 µM (K562)?
**A.** 36.4%

**Q.** And the inhibition of growth at 10 µM (HL-60(TB))?
**A.** 24.6%

**Q.** And the inhibition of growth at 10 µM (SK-OV-3)?
**A.** < 10%

**Q.** What about the inhibition of growth at 10 µM (CCRF-CEM) of the same compound?
**A.** < 10%

**Q.** What about the inhibition of growth at 10 µM (OVCAR-5) of the same compound?
**A.** < 10%

**Q.** And the inhibition of growth at 10 µM (OVCAR-4)?
**A.** 13.6%

**Q.** And the inhibition of growth at 10 µM (IGROV-1)?
**A.** < 10%

**Q.** And the inhibition of growth at 10 µM (T47D)?
**A.** 29.5%

**Q.** And the inhibition of growth at 10 µM (Hs-578T)?
**A.** 19.4%

**Q.** And the inhibition of growth at 10 µM (NCI-H522)?
**A.** 12.9%

**Q.** What about the inhibition of growth at 10 µM (HT-29) of the same compound?
**A.** < 10%

**Q.** What about the inhibition of growth at 10 µM (MCF7) of the same compound?
**A.** < 10%

**Q.** And the inhibition of growth at 10 µM (MDA-MB-435)?
**A.** < 10%

**Q.** And the inhibition of growth at 10 µM (HCT-15)?
**A.** 10%

**Q.** What about the inhibition of growth at 10 µM (MDA-MB-468) of the same compound?
**A.** 10%

**Q.** And the inhibition of growth at 10 µM (HCT-116)?
**A.** 14%
